# High-throughput results: PubChem, several laboratories
# Hits are enriched below; roughly 5.3% of the tested compounds scored in any of these assays.
# NLRP3 yeast inh: NALP3 inhibition in yeast. Yeast reconstituted NLRP3/ASC/caspase-1, beta-gal luminescence, 24 h. inhibition, % at 10 µM. actives 0.39% (n = 330,000). AID 2825;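 active = inhibition of 50% or more; inactive = inhibition below 50%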;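 also: plate controls were induced DMSO wells for no effect and uninduced yeast grown without galactose for full effect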
# T cruzi repl: T. cruzi replication inhibition | T. cruzi beta-gal in NIH3T3, luminescence, 90 h | actives 1.4% (n = 300,000) | inhibition, % (test concentration not listed);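 active = mean inhibition across valid replicates above about 55%, limit read from the data; inconclusive = mean below that limit but half or more replicates reach it; inactive = mean below it, under half of replicates reach it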;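 also: signal also drops with host cell toxicity which is not excluded here; 0% = plate median of DMSO wells and 100% = zero luminescence signal; higher percent means less beta-gal luminescence so fewer parasites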
#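 System: NIH/3T3 fibroblasts plus reporter T. cruzi. Medium: DMEM plus 2% FBS. Probe or stimulus: 5000 reporter trypomastigotes per well. Compound: single 50 nL compound addition per well in DMSO. Incubation: co-culture of at least 90 h after 3 h attachment. Detection: GalScreen β-gal luminescence, detergent lysis, 60 min. Evaluation: parasite load inhibition, %.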
# Mdm2-MdmX inh: disrupts the human Mdm2-MdmX interaction; actives 3% (n = 330,000); SaOS-2 split-luciferase Mdm2/MdmX complementation, luminescence; inhibition, % at 8 µM; O15151+Q00987; AID 485346;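 active = inhibition of at least 50% at 8 µM in the primary screen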
# Target sequence (O15151 whole entry, looked up): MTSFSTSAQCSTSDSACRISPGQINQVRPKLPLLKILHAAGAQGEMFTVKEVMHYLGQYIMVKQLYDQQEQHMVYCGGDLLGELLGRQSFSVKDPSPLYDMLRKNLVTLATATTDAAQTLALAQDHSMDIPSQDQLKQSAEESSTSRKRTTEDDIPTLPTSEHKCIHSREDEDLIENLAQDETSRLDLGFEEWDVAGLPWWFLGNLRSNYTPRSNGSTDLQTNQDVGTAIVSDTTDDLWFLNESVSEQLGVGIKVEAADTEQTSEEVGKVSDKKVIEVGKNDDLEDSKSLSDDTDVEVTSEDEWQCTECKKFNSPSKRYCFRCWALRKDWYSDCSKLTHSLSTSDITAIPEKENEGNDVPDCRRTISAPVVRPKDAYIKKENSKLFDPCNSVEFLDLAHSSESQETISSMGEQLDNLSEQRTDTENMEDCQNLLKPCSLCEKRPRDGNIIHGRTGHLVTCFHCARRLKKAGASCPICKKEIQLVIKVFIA
# Target sequence (Q00987 whole entry, looked up): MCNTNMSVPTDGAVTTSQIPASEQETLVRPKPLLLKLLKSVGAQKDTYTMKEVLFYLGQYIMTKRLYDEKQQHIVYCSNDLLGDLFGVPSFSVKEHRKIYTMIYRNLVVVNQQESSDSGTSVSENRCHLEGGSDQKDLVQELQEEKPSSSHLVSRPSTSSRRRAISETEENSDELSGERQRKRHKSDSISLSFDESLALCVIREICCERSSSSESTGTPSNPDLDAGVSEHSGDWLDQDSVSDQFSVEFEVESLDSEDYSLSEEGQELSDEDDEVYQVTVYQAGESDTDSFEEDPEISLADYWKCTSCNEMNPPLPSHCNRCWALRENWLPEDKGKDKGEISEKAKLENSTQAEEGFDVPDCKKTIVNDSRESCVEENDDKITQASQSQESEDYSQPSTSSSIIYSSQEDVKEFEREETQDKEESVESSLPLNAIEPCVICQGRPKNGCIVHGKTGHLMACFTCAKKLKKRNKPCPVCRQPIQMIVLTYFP
# Calb FLC: affects C. albicans growth with fluconazole. C. albicans CaCi-2 + fluconazole, Alamar Blue growth, 48 h. growth inhibition, % (no concentration beside the values). actives 0.57% (n = 300,000). AID 1979;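 active = growth inhibition above about 58% in most replicates, limit read from the data, passing the limit was not always enough; inconclusive = exactly half the replicates above a set limit; inactive = most replicates below a set limit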;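 also: all wells also contain fluconazole at 8 µg/ml as a sub-toxic cotreatment; 0% = median of DMSO wells and 100% = median of geldanamycin control wells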
# CSC inhib: cancer stem cell inhibition. cancer stem cell-like cells viability, luminescence. inhibition, % at 7.5 µM. actives 1.1% (n = 300,000). AID 2717; in the data active = inhibition above about 75%; inconclusive = no clear call, values can overlap the other calls; tested in HMLE shEcad cells
# Beta apoptosis: beta cell apoptosis inhibition; AID 435005; actives 0.8% (n = 300,000); protection from apoptosis, % (test concentration not listed); INS-1E cytokine-induced death, ATP luminescence, 48 h; percent of positive-control rescue, neutral wells zero;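 active = Every replicate reaches about 75%, or at least half do and their mean reaches it too, limit read from the data; inconclusive = At least half of replicates reach the limit but their mean does not; inactive = Under half of replicates reach the limit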;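 also: 0% = cytokine-treated negative control wells and 100% = positive control rescue; higher means more ATP so stronger rescue from cytokine killing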
# * marks the source's active call; other numbers are inactive results; ? = inconclusive; nt = no result shown.
SMILES,NLRP3 yeast inh,T cruzi repl,Mdm2-MdmX inh,Calb FLC,CSC inhib,Beta apoptosis
Cc1cc(C(=O)OCC(N)=O)c(C)n1-c1ccccc1,19,-2,-1,-3,-5,-4
COc1ccc(CNc2ncnc3sccc23)cc1OC,12,-9,17,7,2,54
COc1cc(C2SCC(=O)N2CCCN(C)C)cc(OC)c1OC (configuration not stated),-10,61*,14,1,-4,3
Fc1ccc(-c2csc(N3CCSCC3)n2)cc1,-17,11,-40,2,-12,-2
CCCCCCCC(=O)N/N=C/c1ccc([N+](=O)[O-])o1,28,47,6,101*,7,0
CCOc1cc(N2CCOCC2)c(OCC)cc1NC(=O)c1ccco1,19,3,7,45,-5,0
N#CCc1ccc(NC(=O)/C=C/c2ccc([N+](=O)[O-])o2)cc1,nt,42,nt,97*,nt,nt
COCCNC(=O)c1ccccc1NC(=O)Cc1ccccc1[N+](=O)[O-],-9,-12,3,-5,3,3
O=C(Nc1ccc2oc(-c3ccncc3)nc2c1)c1ccco1,31,-16,-23,8,-21,10
Cc1[nH]c2ccc(C(=O)Nc3ccncc3)cc2c1C,17,-2,18,3,7,3
COCC1CCN(Cc2cn[nH]c2-c2cc3ccccc3o2)C1 (configuration not stated),9,69*,-9,-7,26,2
CS/C(=N\S(=O)(=O)c1cccs1)Nc1ccc(Br)cc1F,23,-22,-27,101*,-11,7
N=c1c2c(ncn1CCN1CCOCC1)Oc1ccc3ccccc3c1C2c1ccccc1 (configuration not stated),11,20,40,-21,52,19
CC(=O)c1c(C)[nH]c(C(=O)Nc2ccc(C)c(S(=O)(=O)Nc3ccc(C)cc3C)c2)c1C,-1,23,48,32,15,15
O=C(Oc1cccnc1)c1ccc([N+](=O)[O-])cc1,-13,-41,14,-6,-9,-5
CCN(C[C@H]1N[C@@](CC)(C(=O)OC)[C@H]2C(=O)N(C)C(=O)[C@@H]12)C(C)=O,11,nt,10,nt,nt,nt
CC(C)(C)c1ccc(C(=O)N2CCN(CCNC(=O)C(=O)NCc3ccc(Cl)cc3)CC2)cc1,10,66*,19,nt,26,5
CCCOC(=O)c1ccc(Oc2c(-c3ccc(OC)cc3O)n[nH]c2C)cc1,9,-12,32,-2,132*,-7
O=C(NC1CCCCCC1)c1c(O)nc2sccn2c1=O,45,2,36,-3,5,-4
Cc1ccc(N/C(N)=N/c2nc(C)cc(C)n2)cc1,-8,32,13,-13,11,-4
Cc1ccc2sc(N(CCCN(C)C)C(=O)c3ccc(Br)s3)nc2c1C,27,70*,39,41,29,16
CCOC(=O)Cc1csc(NC(=O)Cn2cnc3c2c(=O)n(C)c(=O)n3C)n1,11,-6,-10,-10,14,-1
O=C(Nc1ccc(Cl)cc1)Nc1nnc(SCc2ccccc2)s1,6,-14,-13,-13,15,10
CC(=O)c1cn(CCOc2cc(C)ccc2C)c2ccccc12,19,23,19,2,3,89*
O=C(Nc1ccccc1Sc1ccccc1)c1ccccc1F,4,1,-64,-9,-6,-2
SMILES,NLRP3 yeast inh,T cruzi repl,Mdm2-MdmX inh,Calb FLC,CSC inhib,Beta apoptosis
CC(C)n1cc(CN2CCN(C)C(CCO)C2)c2ccccc21 (configuration not stated),22,59*,0,-29,8,-5
O=C(/C=C/c1cccs1)Nc1nccs1,30,-5,-125,-2,6,-4
Cc1nnc(-c2cccc(Br)c2)c2cn(-c3cccc(Br)c3)nc12,10,60*,27,1,23,5
O=C(CN1C(=O)S/C(=C\c2ccccn2)C1=O)Nc1ccccc1,7,nt,16,109*,-18,0
Cc1[nH]n2c(=O)c3c(nc2c1-c1ccc(F)cc1)CCCC3,1,74*,26,-13,6,nt
Cc1nc(C2CCC3C4CCC5=CC(=O)CC[C@]5(C)C4CC[C@]23C)cs1 (some centres not stated),-5,7,39,7,86*,101*
O=C(COc1ccc2c(c1)CCC2)N1CCN(c2cccc(C(F)(F)F)c2)CC1,11,7,2,112*,-9,-12
O=C(O)CCCCCNC(=O)c1ccc(Br)cc1,3,0,6,0,-20,-2
O=C(CSCC(=O)Nc1nc(-c2ccc3c(c2)OCO3)cs1)Nc1nccs1,-5,4,5,-5,10,-5
CCCCNc1c(-c2ccc(SC(C)CC)cc2)nc2ccccn12 (configuration not stated),35,37,-131,0,92*,16
N/C(Cc1ccc(Cl)cc1Cl)=N\OC(=O)c1ccccc1,22,6,3,118*,-14,11
COc1cc2cc(C(c3nnnn3Cc3ccc(F)cc3)N3CCCCCC3)c(=O)[nH]c2cc1OC (configuration not stated),5,6,-4,9,-8,nt
O=C(Oc1coc(CSc2nnc(NC(=O)c3cccs3)s2)cc1=O)c1ccccc1,10,-9,6,-7,86*,0
COC(=O)C1=CN(Cc2ccc(OC)c(OC)c2)C=C(C(=O)OC)C1c1cccc(O)c1,9,58*,5,4,-13,-2
Cc1ccc(COc2ccc(Br)cc2/C=N/O)cc1,13,17,-126,-1,78*,-10
CC(NC(=S)Nc1cccc(F)c1)C(c1cccs1)N1CCOCC1 (configuration not stated),4,-12,-20,25,-4,-4
O=C(OCC(=O)N1CCC(c2ccccc2)=N1)c1ccc([N+](=O)[O-])s1,21,55*,1,-5,-9,3
C/C(=N\NC(=O)c1c(C)nc2ccccn12)c1ccccc1F,2,7,7,-6,-10,3
CCn1c(CN2CCCCCC2=O)nnc1SCc1cnc(-c2ccccc2)s1,2,16,20,78*,39,4
CN(CCOc1ccccc1)C(=O)c1cc([N+](=O)[O-])cc([N+](=O)[O-])c1,17,64*,24,47,1,-9
COc1ccccc1NC(=S)NCCc1c[nH]c2ccccc12,6,14,21,3,8,-1
CCCCCCCCCc1nc2sc3c(c2c(=O)n1NC(=O)c1ccc([N+](=O)[O-])cc1)CC(C)(C)OC3,19,-6,37,3,-21,0
Cc1cc(C)c[n+](C2=C([O-])c3ccccc3C(=O)/C2=N\S(=O)(=O)c2cccs2)c1,16,-18,13,44,24,107*
